Data published in ChEMBL document CHEMBL4371033, “Highly Potent and Selective Plasmin Inhibitors Based on the Sunflower Trypsin Inhibitor-1 Scaffold Attenuate Fibrinolysis in Plasma” (J Med Chem, 2019).
Residues, ends and D or L forms follow the SMILES beside them.

Key:
Serine protease 1 = target: T1, Serine protease 1 (Bos taurus, UniProt P00760); test: Inhibition of bovine cationic trypsin using Bz-FVR-pNA as substrate after 30 mins
T1 sequence (P00760 whole entry): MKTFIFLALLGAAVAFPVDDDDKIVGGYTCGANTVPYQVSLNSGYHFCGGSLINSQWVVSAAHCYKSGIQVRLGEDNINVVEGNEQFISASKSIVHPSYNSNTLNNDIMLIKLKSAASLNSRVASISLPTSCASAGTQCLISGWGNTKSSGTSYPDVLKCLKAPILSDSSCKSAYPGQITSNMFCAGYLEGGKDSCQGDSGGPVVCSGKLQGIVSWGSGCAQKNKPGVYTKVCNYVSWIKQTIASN

Cathepsin G = target: T2, Cathepsin G (Homo sapiens, UniProt P08311); test: Inhibition of human cathepsin G using Suc-AAPF-MCA as substrate after 30 mins
T2 sequence (P08311 whole entry): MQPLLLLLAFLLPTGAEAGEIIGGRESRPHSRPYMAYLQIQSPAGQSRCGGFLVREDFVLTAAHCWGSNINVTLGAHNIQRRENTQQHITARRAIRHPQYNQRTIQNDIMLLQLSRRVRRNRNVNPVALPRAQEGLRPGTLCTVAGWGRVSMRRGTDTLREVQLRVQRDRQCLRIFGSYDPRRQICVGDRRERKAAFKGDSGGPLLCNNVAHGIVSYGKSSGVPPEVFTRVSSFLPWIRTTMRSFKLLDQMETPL

Coagulation factor IX = Coagulation factor IX (Homo sapiens, UniProt P00740); test: Inhibition of activated beta-factor 9 (unknown origin) using Boc-QGR-MCA as substrate after 30 mins relative to untreated control
Chain of Coagulation factor IX (P00740 47-191 limits assumed): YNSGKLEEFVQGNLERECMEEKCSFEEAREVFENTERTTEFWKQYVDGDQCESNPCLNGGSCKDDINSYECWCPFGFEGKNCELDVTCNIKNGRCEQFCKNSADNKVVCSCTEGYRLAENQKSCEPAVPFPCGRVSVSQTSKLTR
Chain of Coagulation factor IX (P00740 227-461 limits assumed): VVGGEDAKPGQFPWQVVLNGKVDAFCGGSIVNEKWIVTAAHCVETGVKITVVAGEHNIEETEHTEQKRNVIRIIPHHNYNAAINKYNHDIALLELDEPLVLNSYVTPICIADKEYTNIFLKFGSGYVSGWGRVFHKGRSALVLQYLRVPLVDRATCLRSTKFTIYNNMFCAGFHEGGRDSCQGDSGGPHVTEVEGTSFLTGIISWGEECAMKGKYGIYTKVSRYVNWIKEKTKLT

Coagulation factor X = Coagulation factor X (Homo sapiens, UniProt P00742); test: Inhibition of activated factor 10 (unknown origin) using Ac-QRSR-pNA as substrate after 30 mins relative to untreated control
Chain of Coagulation factor X (P00742 41-179 limits assumed): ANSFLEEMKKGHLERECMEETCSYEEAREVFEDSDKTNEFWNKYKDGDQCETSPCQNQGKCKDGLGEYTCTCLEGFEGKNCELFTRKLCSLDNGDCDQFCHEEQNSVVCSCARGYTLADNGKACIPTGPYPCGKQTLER
Chain of Coagulation factor X (P00742 235-488 limits assumed): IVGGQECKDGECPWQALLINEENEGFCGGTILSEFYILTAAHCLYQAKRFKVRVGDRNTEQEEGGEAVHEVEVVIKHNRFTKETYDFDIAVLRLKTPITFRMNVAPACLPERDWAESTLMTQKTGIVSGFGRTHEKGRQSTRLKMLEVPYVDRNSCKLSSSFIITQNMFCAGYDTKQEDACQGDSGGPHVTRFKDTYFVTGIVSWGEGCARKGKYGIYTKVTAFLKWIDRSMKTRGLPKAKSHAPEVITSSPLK

Prothrombin = Prothrombin (Homo sapiens, UniProt P00734); test: Inhibition of human thrombin using Ac-ATPR-pNA as substrate after 30 mins relative to untreated control
[1] = target: Tissue-type plasminogen activator (Homo sapiens, UniProt P00750); test: Inhibition of tPA (unknown origin) using Z-Pyr-Gly-Arg-MCA as substrate after 30 mins relative to untreated control
Chain of Tissue-type plasminogen activator (P00750 whole entry): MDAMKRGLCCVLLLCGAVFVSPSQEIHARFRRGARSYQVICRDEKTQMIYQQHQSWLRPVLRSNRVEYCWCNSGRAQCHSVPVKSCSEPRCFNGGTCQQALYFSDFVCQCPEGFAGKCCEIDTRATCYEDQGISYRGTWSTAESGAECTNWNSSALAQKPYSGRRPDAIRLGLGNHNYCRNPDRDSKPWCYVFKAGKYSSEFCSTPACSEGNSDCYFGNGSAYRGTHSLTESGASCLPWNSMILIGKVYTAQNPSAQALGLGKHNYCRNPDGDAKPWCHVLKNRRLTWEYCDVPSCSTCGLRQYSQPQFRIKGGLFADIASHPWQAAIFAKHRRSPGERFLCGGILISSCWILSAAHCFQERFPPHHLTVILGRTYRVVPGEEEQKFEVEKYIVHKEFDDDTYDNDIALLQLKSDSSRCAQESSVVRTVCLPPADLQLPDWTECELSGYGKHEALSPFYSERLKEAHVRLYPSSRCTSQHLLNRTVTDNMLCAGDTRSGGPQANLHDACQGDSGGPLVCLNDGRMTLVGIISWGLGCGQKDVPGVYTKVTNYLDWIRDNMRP

[2] = target: Urokinase-type plasminogen activator (Homo sapiens, UniProt P00749); test: Inhibition of uPA (unknown origin) using Z-Pyr-Gly-Arg-MCA as substrate after 30 mins relative to untreated control
Coagulation factor XI = Coagulation factor XI (Homo sapiens, UniProt P03951); test: Inhibition of activated beta-factor 11 (unknown origin) using Bz-FVRpNA as substrate after 30 mins relative to untreated control
Chain of Coagulation factor XI (P03951 19-387 limits assumed): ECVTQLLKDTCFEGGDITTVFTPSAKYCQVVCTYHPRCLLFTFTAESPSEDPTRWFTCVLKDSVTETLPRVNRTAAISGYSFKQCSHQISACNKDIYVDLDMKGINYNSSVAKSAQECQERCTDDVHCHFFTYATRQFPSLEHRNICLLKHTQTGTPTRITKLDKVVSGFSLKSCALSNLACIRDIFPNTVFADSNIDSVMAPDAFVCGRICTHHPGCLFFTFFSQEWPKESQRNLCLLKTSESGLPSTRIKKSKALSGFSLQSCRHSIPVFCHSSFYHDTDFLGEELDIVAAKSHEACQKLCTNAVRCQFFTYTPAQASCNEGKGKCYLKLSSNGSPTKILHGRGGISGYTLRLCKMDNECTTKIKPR
Chain of Coagulation factor XI (P03951 388-625 limits assumed): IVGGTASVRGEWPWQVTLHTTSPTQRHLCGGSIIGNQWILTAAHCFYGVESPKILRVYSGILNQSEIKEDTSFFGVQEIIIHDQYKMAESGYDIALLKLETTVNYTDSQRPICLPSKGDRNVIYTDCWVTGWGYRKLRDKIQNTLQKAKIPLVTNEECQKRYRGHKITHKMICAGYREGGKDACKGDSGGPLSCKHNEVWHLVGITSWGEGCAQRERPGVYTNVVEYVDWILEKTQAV

Plasma kallikrein = Plasma kallikrein (Homo sapiens, UniProt P03952); test: Inhibition of plasma KLK (unknown origin) using Ac-NLTR-pNA as substrate after 30 mins relative to untreated control
Chain of Plasma kallikrein (P03952 20-390 limits assumed): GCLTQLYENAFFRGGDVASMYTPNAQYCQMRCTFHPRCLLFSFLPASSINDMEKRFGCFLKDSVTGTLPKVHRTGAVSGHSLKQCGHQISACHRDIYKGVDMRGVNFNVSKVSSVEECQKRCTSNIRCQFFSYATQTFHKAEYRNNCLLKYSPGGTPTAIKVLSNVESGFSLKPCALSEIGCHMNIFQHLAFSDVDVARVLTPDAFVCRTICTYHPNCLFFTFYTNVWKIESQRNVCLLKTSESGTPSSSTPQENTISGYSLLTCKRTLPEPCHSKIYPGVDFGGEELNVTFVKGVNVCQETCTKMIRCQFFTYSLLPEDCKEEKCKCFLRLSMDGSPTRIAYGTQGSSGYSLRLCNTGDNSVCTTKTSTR
Chain of Plasma kallikrein (P03952 391-638 limits assumed): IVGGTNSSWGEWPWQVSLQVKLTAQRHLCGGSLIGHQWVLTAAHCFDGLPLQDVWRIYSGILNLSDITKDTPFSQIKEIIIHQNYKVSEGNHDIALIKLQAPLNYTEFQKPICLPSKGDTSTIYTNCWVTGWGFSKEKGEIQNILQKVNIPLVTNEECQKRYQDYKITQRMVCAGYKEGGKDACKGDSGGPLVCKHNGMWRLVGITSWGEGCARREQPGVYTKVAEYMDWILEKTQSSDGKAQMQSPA

Plasminogen [3] = target: T3, Plasminogen (Homo sapiens, UniProt P00747); test: Inhibition of human plasmin assessed as dissociation rate constant using Ac-RM(O2)YR-pNA as substrate after 30 mins
T3 sequence (P00747 97-580 limits assumed): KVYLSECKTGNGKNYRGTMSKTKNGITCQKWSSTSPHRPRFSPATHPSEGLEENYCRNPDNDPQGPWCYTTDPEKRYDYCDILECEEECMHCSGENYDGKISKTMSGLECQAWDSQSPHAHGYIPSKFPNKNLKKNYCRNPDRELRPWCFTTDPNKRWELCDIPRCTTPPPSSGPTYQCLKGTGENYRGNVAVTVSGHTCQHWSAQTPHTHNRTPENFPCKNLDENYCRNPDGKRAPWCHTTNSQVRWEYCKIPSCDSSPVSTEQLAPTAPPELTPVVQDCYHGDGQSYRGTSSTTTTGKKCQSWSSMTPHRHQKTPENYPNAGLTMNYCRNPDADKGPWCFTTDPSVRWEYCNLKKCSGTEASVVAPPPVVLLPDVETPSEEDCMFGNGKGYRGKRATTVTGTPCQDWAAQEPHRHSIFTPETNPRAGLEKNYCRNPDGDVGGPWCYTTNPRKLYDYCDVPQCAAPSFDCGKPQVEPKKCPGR
T3 sequence (P00747 581-810 limits assumed): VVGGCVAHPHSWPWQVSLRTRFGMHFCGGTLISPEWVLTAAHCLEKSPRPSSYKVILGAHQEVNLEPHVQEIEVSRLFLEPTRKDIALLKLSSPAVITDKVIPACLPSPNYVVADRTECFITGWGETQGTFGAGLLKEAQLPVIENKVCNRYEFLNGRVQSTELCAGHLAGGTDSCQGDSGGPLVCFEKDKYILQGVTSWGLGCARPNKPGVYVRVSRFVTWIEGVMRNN
Procedure, shortened: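 koff from the Baici and Gyger-Marazzi method: the lag phase before steady-state hydrolysis was compared between protease/inhibitor preincubated and substrate plus inhibitor added together. Human plasmin in 100 mM Tris pH 8.0, 100 mM NaCl, 0.005% Triton X-100, pNA substrate read at 405 nm.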

Plasminogen [4] = target: T3, Plasminogen; test: Inhibition of plasmin in human plasma assessed as reduction in tPA and thrombin-induced fibrinolysis at 400 nM by fibrin light scattering analysis relative to control; type: cell-free
Procedure, shortened: (§1)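 Pooled citrated human plasma with inhibitor in Tris-HCl pH 7.4, 150 mM NaCl, 30 mM CaCl2, plasma 1:5 final. Clotting and lysis started with tPA (1.5 nM) and thrombin (2.5 nM). Fibrin formation and lysis followed by light scattering at 405 nm over 1 h. Mean of three independent experiments, each with 12 technical replicates.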

Plasminogen [5] = target: T3, Plasminogen; test: Inhibition of plasmin in human plasma assessed as reduction in tPA and thrombin-induced fibrinolysis at 200 nM by fibrin light scattering analysis relative to control; type: cell-free; procedure, shortened: as §1
Homo sapiens [6] = organism: Homo sapiens; test: Selectivity index, ratio of IC50 for inhibition of activated beta-factor 9 (unknown origin) to IC50 for Inhibition of human plasmin
Homo sapiens [7] = organism: Homo sapiens; test: Selectivity index, ratio of IC50 for inhibition of activated factor 10 (unknown origin) to IC50 for Inhibition of human plasmin
Homo sapiens [8] = organism: Homo sapiens; test: Selectivity index, ratio of IC50 for inhibition of activated beta-factor 12 (unknown origin) to IC50 for Inhibition of human plasmin
Homo sapiens [9] = organism: Homo sapiens; test: Selectivity index, ratio of IC50 for inhibition of human thrombin to IC50 for Inhibition of human plasmin
Homo sapiens [10] = organism: Homo sapiens; test: Selectivity index, ratio of IC50 for inhibition of tPA (unknown origin) to IC50 for Inhibition of human plasmin
Homo sapiens [11] = organism: Homo sapiens; test: Selectivity index, ratio of IC50 for inhibition of uPA (unknown origin) to IC50 for Inhibition of human plasmin
Homo sapiens [12] = organism: Homo sapiens; test: Selectivity index, ratio of IC50 for inhibition of activated beta-factor 11 (unknown origin) to IC50 for Inhibition of human plasmin
Homo sapiens [13] = organism: Homo sapiens; test: Selectivity index, ratio of IC50 for inhibition of matriptase (unknown origin) to IC50 for Inhibition of human plasmin

Ki (Serine protease 1): 0.16 µM
Ki (Cathepsin G): 29 µM
Ki (Coagulation factor IX): > 50 µM
Ki (Coagulation factor X): > 50 µM
Ki (Prothrombin): > 50 µM
Ki [1]: > 50 µM
Ki [2]: > 50 µM
Ki (Coagulation factor XI): > 50 µM
Ki (Plasma kallikrein): > 50 µM
K (Plasminogen [3]): 9.9 ×10⁻⁴ /s
inhibition (Plasminogen [4]): 100%
inhibition (Plasminogen [5]): 90%
Ratio IC50 (Homo sapiens [6]): > 1e+06
Ratio IC50 (Homo sapiens [7]): > 1e+06
Ratio IC50 (Homo sapiens [8]): > 1e+06
Ratio IC50 (Homo sapiens [9]): > 1e+06
Ratio IC50 (Homo sapiens [10]): > 1e+06
Ratio IC50 (Homo sapiens [11]): > 1e+06
Ratio IC50 (Homo sapiens [12]): > 1e+06
Ratio IC50 (Homo sapiens [13]): > 1e+06
SMILES: CC[C@H](C)[C@@H]1NC(=O)[C@@H]2CCCN2C(=O)[C@@H]2CCCN2C(=O)[C@H](CCCCN)NC(=O)[C@H](CO)NC(=O)[C@H](CCCCN)NC(=O)[C@H](Cc2ccc(O)cc2)NC(=O)[C@@H]2CSSC[C@H](NC1=O)C(=O)N[C@@H](Cc1ccccc1)C(=O)N1CCC[C@H]1C(=O)N[C@@H](CC(=O)O)C(=O)NCC(=O)N[C@@H](CCCNC(=N)N)C(=O)N2 (HELM PEPTIDE1{C.F.P.D.G.R.C.Y.K.S.K.P.P.I}$PEPTIDE1,PEPTIDE1,1:R3-7:R3|PEPTIDE1,PEPTIDE1,1:R1-14:R2$$$V2.0)
